Assay results collected from several papers.
Lines come from different studies, so protocols differ.
Target: Carbonic anhydrase 9 (CA9, Homo sapiens, UniProt Q16790)
Effect on: enzyme activity
Action: inhibitor

The Ki of `NS(=O)(=O)c1ccc(CCNC2=NS(=O)(=O)c3ccc(Cl)cc3N2)cc1` is reported as 37.2 nM (stopped-flow).
`NS(=O)(=O)c1ccc(-n2nccc2-c2ccc(N3CCOCC3)cc2)cc1` gave a Ki of 245 nM.
`COc1ccc(C(=O)/C=C/c2cc3c(cc2Br)OCO3)cc1S(N)(=O)=O` has a Ki of 8170 nM.
The IC50 of `Cc1ccc(C(=O)Nc2ccc(C(=O)Nc3cccc(S(N)(=O)=O)c3)cc2)s1` is reported as 409 nM.
For `COc1ccc(C(=O)/C=C/c2cccc3ccccc23)cc1S(N)(=O)=O`, the Ki was 1640 nM.
`NS(=O)(=O)c1ccc(NC2=NC(=O)/C(=C\c3ccc(O)cc3)S2)cc1` has an IC50 of 203 nM.
For `Cn1cc(-c2cccc3oc(C(=O)NC4CCCN(CC(=O)Nc5ccc(S(N)(=O)=O)cc5)C4)cc23)nn1` (stereo not shown), the IC50 was 30.2 nM.
For `COc1cc(/C=C2/SC(Nc3ccc(S(N)(=O)=O)cc3)=NC2=O)cc(OC)c1OC`, the IC50 was 39.5 nM.
`NS(=O)(=O)c1ccc(-n2nccc2-c2ccc(N3CCCCC3)cc2)cc1` has a Ki of 227 nM.
With `Cc1ccc(-c2ccc(Nc3ccc(S(N)(=O)=O)cc3)nn2)cc1S(=O)(=O)N1CCCCC1` the IC50 was 7.94 nM.
